The text below walks through data of ChEMBL document CHEMBL1129511 (J Med Chem, 1996).

Molecules are shown by their SMILES. A value given as a limit tells only on which side of the number the result lay.

As a reminder, the IC50 is the concentration that gives 50% inhibition. A high value points to weaker potency in that assay. As usually defined, the half-life is how long it takes for the measured level to halve. Lower therefore signals fast loss. The term Km denotes the substrate concentration at which the rate is half of its maximum.

One series deals with LoVo. The series is described as follows: Inhibitory concentration was evaluated against colorectal tumar cell line LoVo. Type of series: functional, cell-based. The following applies: Homo sapiens. In outline:
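Cells were exposed to compound in microtitre plates for 1 h, washed, then grown a further 3 days at 37 °C. They were fixed with TCA, and adherent cellular protein was measured by SRB staining. IC50 is the concentration giving 50% growth inhibition.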

Series [1] in a line: Half life period was reported. Type of series: ADME.
Series [2] deals with Bacteria. Put plainly: Catalytic rate constant for bacterial Carboxypeptidase. Summed up:
(§1)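 CPG2 kinetics adapted from the methotrexate CPG2 method. Prodrug and drug spectra were scanned from 200 to 350 nm, and the wavelength of maximal absorbance difference from glutamate release was chosen. Initial rates of prodrug conversion were measured at 1-100 µM prodrug with 0.05-1 Unit CPG2 to give Km and Vmax. kcat was Vmax divided by the amount of CPG2.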

For series [3], the system named is Bacteria. Put plainly: Michaelis-Menten constant for bacterial Carboxypeptidase. In outline:
as §1

On to `O=C(O)CC[C@H](NC(=O)Sc1ccc(N(CCCl)CCCl)cc1)C(=O)O`, for which the IC50 with LoVo was 100 µM. The molecule further displayed a half-life in series [1] of 32.2 min. The same molecule returned a k cat with Bacteria [2] of 4 s⁻¹. Further, the Km in the series on Bacteria [3] is 50 µM.
As to `O=C(O)CC[C@H](NC(=O)Cc1ccc(N(CCCl)CCCl)cc1)C(=O)O`, the IC50 in the series on LoVo was > 500 µM. The molecule further showed a half-life in series [1] of 33 min. The molecule also had a k cat in the series with Bacteria [2] of 15 s⁻¹. In the series on Bacteria [3], the Km came to 16 µM.
Molecule `CS(=O)(=O)OCCN(CCCl)c1ccc(C(=O)O)cc1` displayed an IC50 in the series on LoVo of 80 µM.
For the molecule `O=C(O)CC[C@H](NC(=O)Oc1ccc(N(CCCl)CCCl)cc1)C(=O)O`, the IC50 in the series with LoVo came to 200 µM. Further, the half-life in series [1] amounted to 31 min. The molecule further registered a k cat with Bacteria [2] of 49 s⁻¹. Further, the Km with Bacteria [3] stood at 1 µM.
The matching figures for `O=C(O)CC[C@H](NC(=O)Nc1ccc(N(CCCl)CCCl)cc1)C(=O)O`: 200 µM, 16.9 min, 7.5 s⁻¹ and 3 µM.
The matching figures for `CS(=O)(=O)OCCN(CCCl)c1ccc(C(=O)N[C@@H](CCC(=O)O)C(=O)O)cc1`: > 500 µM, 46 min, 583 s⁻¹ and 3.4 µM.
In the case of `O=C(O)CC[C@H](NC(=O)c1ccc(N(CCCl)CCCl)cc1)C(=O)O`, the IC50 with LoVo is > 500 µM. The same molecule had a half-life in series [1] of 660 min. In the series with Bacteria [2], this molecule had a k cat of 700 s⁻¹. Also, the Km with Bacteria [3] came out at 3.4 µM.
